A short description of data set [1]: folding enthalpy; higher = less favourable; fluorescence melt of hairpins on a sequencing array, two-state fit. The conditions noted are these: sodium 0.088 M. The essentials:
(§1)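 In 50 mM Na-HEPES pH 8.0 containing 25 mM NaCl, hairpins from the library on a sequenced MiSeq flow cell were imaged for Cy3 fluorescence at 2.5 °C steps up to 60 °C, with Cy3 and quencher oligos annealed. After normalisation to pre-quench Cy3 and to control constructs, two-state fits with bootstrapping gave melting temperature and folding enthalpy. Four replicates were combined by inverse-variance weighting, and fitted temperatures were shifted up by 9.35 °C to match UV melts.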

Data set [2] in a line: melting temperature; fluorescence melt of hairpins on a sequencing array, two-state fit, raised by 9.35 °C to match UV melts. The conditions noted are these: sodium 0.088 M. The essentials:
as §1

On to GTACTCGAAAGAGTATAC ((((((....)))..))), for which the folding enthalpy in data set [1] was -13.3 kcal/mol. Besides, the Tm in data set [2] was determined as 39.3 °C.
On to GTACTCGAAAGAGTGTAC ((((((....)))..))), for which the folding enthalpy in data set [1] was -12.6 kcal/mol. Moreover, the Tm in data set [2] was 35.9 °C.
GTACTCGAAAGAGTTAC ((((((....))).))): the folding enthalpy in data set [1] was -14.8 kcal/mol. In data set [2], the Tm was 38.9 °C.
As to GTACTCGGAAACAAGTAC (((((.(....).))))), in data set [1], the folding enthalpy was -23.4 kcal/mol. For the same sequence, the Tm in data set [2] is 32.5 °C.
The corresponding values for GTACTCGGAAACGAATAC (((.(((....))).))) are -17.8 kcal/mol and 33.5 °C.
Turning to GTACTGCGAAAGCATAC (((.(((....)))))), the folding enthalpy in data set [1] is -12 kcal/mol. For the same sequence, the Tm in data set [2] was determined as 36.6 °C.
Take GTACTGGGAAACTGGTAC ((((..(....)..)))): the folding enthalpy in data set [1] is -24.5 kcal/mol. In data set [2], the Tm is 36.5 °C.
On to GTACTGTCGAAAGACTAC (((..(((....)))))), for which the folding enthalpy in data set [1] was -10.3 kcal/mol. For the same sequence, the Tm in data set [2] worked out at 26.4 °C.
For GTACTTACGAAAGTATAC (((..(((....)))))), the folding enthalpy in data set [1] was -6.58 kcal/mol. The Tm in data set [2] was 16.2 °C.
On to GTACTTGGAAACAAGTGC (.(((((....))))).), for which, in data set [1], the folding enthalpy was -21.1 kcal/mol. In data set [2], the Tm is 47.4 °C.
With GTACTTGGAAACGAGTAC (((((.(....).))))), the folding enthalpy in data set [1] is -33.6 kcal/mol. In addition, the Tm in data set [2] is 44.2 °C.
The corresponding values for GTAGACGAAAGTCCTTAC ((((((....)))..))) are -12.1 kcal/mol and 30.7 °C.
The corresponding values for GTAGACGAAAGTCGTTAC ((((((....)))..))) are -11 kcal/mol and 34.6 °C.
As to GTAGACGAAAGTCTAC ((((((....)))))), the folding enthalpy in data set [1] is -35.9 kcal/mol. Also, the Tm in data set [2] worked out at 62 °C.
On to GTAGACGCGAAAGCGTAC (((..(((....)))))), for which, in data set [1], the folding enthalpy is -8.63 kcal/mol. Also, the Tm in data set [2] turned out to be 36.9 °C.
GTAGACGGAAACGTTTGC (.(.(((....))).).): in data set [1], the folding enthalpy was -16.7 kcal/mol. The Tm in data set [2] came to 29.6 °C.
As for GTAGAGCCGAAAGGCTAC (((..(((....)))))), in data set [1], the folding enthalpy is -10.5 kcal/mol. Further, the Tm in data set [2] amounted to 34.6 °C.
On to GTAGAGGGAAACCTCTAC (((((((....))))))), for which, in data set [1], the folding enthalpy was -54.2 kcal/mol. For the same sequence, the Tm in data set [2] was determined as 55.8 °C.
For GTAGATGAAAATCTAC ((((((....)))))) the same measures were -29.2 kcal/mol and 48.6 °C.
Regarding GTAGATGGAAACATCTAC (((((((....))))))), in data set [1], the folding enthalpy is -41.3 kcal/mol. The Tm in data set [2] came out at 55.5 °C.
In the case of GTAGCAGGAAACCGCTAC (((((.(....).))))), the folding enthalpy in data set [1] is -32.4 kcal/mol. The Tm in data set [2] is 48.5 °C.
Turning to GTAGCAGGAAACTGCCAC ((.((((....)))).)), the folding enthalpy in data set [1] was -14.3 kcal/mol. Besides, the Tm in data set [2] is 36.7 °C.
As to GTAGCCCCGAAAGGGTAC (((..(((....)))))), in data set [1], the folding enthalpy was -13.1 kcal/mol. For the same sequence, in data set [2], the Tm is 39.1 °C.
GTAGCCCGAAAGGGGTAC (((.(((....))).))): the folding enthalpy in data set [1] was -32 kcal/mol. In addition, the Tm in data set [2] was determined as 68.5 °C.
In the case of GTAGCCCGAAAGGGTTAC (((.(((....))).))), in data set [1], the folding enthalpy is -25.4 kcal/mol. The Tm in data set [2] was found to be 60.2 °C.
As for GTAGCCGAAAGGCAATAC ((((((....)))..))), the folding enthalpy in data set [1] was -9.85 kcal/mol. In addition, the Tm in data set [2] is 31.2 °C.
With GTAGCCGAAAGGCCGTAC ((((((....)))..))), the folding enthalpy in data set [1] is -7.15 kcal/mol. For the same sequence, in data set [2], the Tm was found to be 26.7 °C.
The corresponding values for GTAGCCGAAAGGCGGTAC ((((((....)))..))) are -9.4 kcal/mol and 41.2 °C.
As for GTAGCGCGAAAGCGGTAC (((.(((....))).))), the folding enthalpy in data set [1] is -25.3 kcal/mol. Besides, in data set [2], the Tm was determined as 68.8 °C.
Turning to GTAGCGGGAAACCGCTGC (.(((((....))))).), the folding enthalpy in data set [1] was -17.3 kcal/mol. The Tm in data set [2] was found to be 59.7 °C.
